Experimental data as given in ChEMBL document CHEMBL3259614, “Design, synthesis, and structure-activity relationship studies of novel fused heterocycles-linked triazoles with good activity and water solubility” (J Med Chem, 2014).
Values after ≈ are worked out from the molar mass of the structure shown.

Assays:
[1] = system: Candida albicans; assay: Antimicrobial activity against Candida albicans Y0109 after 24 hrs by serial dilution method; type: functional; conditions: Y0109, 24 h
Method in brief: (§1)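 Broth serial dilution MIC in 96-well plates following NCCLS/CLSI methods. Compounds were dissolved in DMSO and serially diluted in growth medium, with incubation at 35 °C. […] C. parapsilosis 22019 served as the quality-control strain in each assay.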

[2] = system: Candida albicans; assay: Ratio of fluconazole MIC to compound MIC for fluconazole-resistant Candida albicans 103 after 24 hrs by serial dilution method; type: functional
[3] = system: Candida albicans; assay: Antimicrobial activity against fluconazole-resistant Candida albicans J18 after 24 hrs by serial dilution method; type: functional; conditions: J18, 24 h
Method in brief: (§2)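 Broth serial-dilution MIC in 96-well plates following NCCLS guidance. Compounds were dissolved in DMSO and serially diluted in growth medium. Clinical isolates came from a hospital collection. […] C. parapsilosis ATCC 22019 served as the quality-control strain in each assay.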

[4] = system: Candida albicans; assay: Ratio of fluconazole MIC to compound MIC for fluconazole-resistant Candida albicans 100 after 24 hrs by serial dilution method; type: functional
[5] = system: Candida albicans; assay: Ratio of fluconazole MIC to compound MIC for fluconazole-resistant Candida albicans J18 after 24 hrs by serial dilution method; type: functional
[6] = system: Cryptococcus neoformans; assay: Antimicrobial activity against Cryptococcus neoformans 32609 after 72 hrs by serial dilution method; type: functional; conditions: Cryptococcus neoformans, 32609, 72 h; method in brief: as §1
[7] = system: Candida albicans; assay: Antimicrobial activity against fluconazole-resistant Candida albicans 100 after 24 hrs by serial dilution method; type: functional; conditions: Candida albicans, 100, 24 h; method in brief: as §2
[8] = system: Nakaseomyces glabratus; assay: Antimicrobial activity against Candida glabrata 537 after 24 hrs by serial dilution method; type: functional; conditions: Nakaseomyces glabratus, 537, 24 h; method in brief: as §1
[9] = system: Aspergillus fumigatus; assay: Antimicrobial activity against Aspergillus fumigatus 7544 after 48 hrs by serial dilution method; type: functional; conditions: Aspergillus fumigatus, 7544, 48 h; method in brief: as §1
[10] = system: Candida albicans; assay: Antimicrobial activity against fluconazole-resistant Candida albicans J38 after 24 hrs by serial dilution method; type: functional; conditions: J38, 24 h; method in brief: as §2
[11] = system: Candida albicans; assay: Antimicrobial activity against fluconazole-resistant Candida albicans J28 after 24 hrs by serial dilution method; type: functional; conditions: J28, 24 h; method in brief: as §2
[12] = system: Candida albicans; assay: Antimicrobial activity against fluconazole-resistant Candida albicans 103 after 24 hrs by serial dilution method; type: functional; conditions: Candida albicans, 103, 24 h; method in brief: as §2
[13] = system: Candida parapsilosis; assay: Antimicrobial activity against Candida parapsilosis 22019 after 24 hrs by serial dilution method; type: functional; conditions: Lodderomyces parapsilosis, 22019, 24 h; method in brief: as §1
[14] = system: Candida albicans; assay: Antimicrobial activity against Candida albicans SC5314 after 24 hrs by serial dilution method; type: functional; conditions: SC5314, 24 h; method in brief: as §1
[15] = Aqueous solubility of the compound in hydrochloric acid solution at pH 1.2; type: physicochemical
Method in brief: (§3)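 Excess solid was stirred for 3 h in pH 1.2 hydrochloric acid or pH 7.4 phosphate buffer, then filtered through 0.45 μm. Absorbance at the UV maximum was compared with a methanol standard, C′ = A′C/A, with values reported in mg/mL. Determined at 30 °C; mean ± SD, n = 3.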

[16] = Aqueous solubility of the compound in phosphate buffer at pH 7.4; type: physicochemical; method in brief: as §3

Structure (SMILES) | MIC [1] | Ratio [2] | MIC [3] | Ratio [4] | Ratio [5] | MIC [6] | MIC [7] | MIC [8] | MIC [9] | MIC [10] | MIC [11] | MIC [12] | MIC [13] | MIC [14] | solubility [15] | solubility [16]
C[C@@H](N1CCn2nnc(Br)c2C1)[C@](O)(Cn1cncn1)c1ccc(F)cc1F | 0.0625 µg/mL (≈ 0.138 µM) | 16 | > 32 µg/mL | 16 | 16 | ≤ 0.0625 µg/mL | > 32 µg/mL | 0.25 µg/mL (≈ 0.55 µM) | 8 µg/mL (≈ 17.6 µM) | 0.25 µg/mL (≈ 0.55 µM) | 2 µg/mL (≈ 4.4 µM) | > 32 µg/mL | 0.125 µg/mL (≈ 0.275 µM) | ≤ 0.0312 µg/mL | – | –
C[C@@H](N1CCn2nc(-c3cccnc3)nc2C1)[C@](O)(Cn1cncn1)c1ccc(F)cc1F | 0.0312 µg/mL (≈ 0.0691 µM) | – | – | – | – | 0.0312 µg/mL (≈ 0.0691 µM) | – | 0.0312 µg/mL (≈ 0.0691 µM) | 32 µg/mL (≈ 70.7 µM) | – | – | – | 0.0312 µg/mL (≈ 0.0691 µM) | 0.0312 µg/mL (≈ 0.0691 µM) | 5900 µg/mL (≈ 13000 µM) | 1820 µg/mL (≈ 4010 µM)
C[C@@H](N1CCc2nc(-c3ccccc3)sc2C1)[C@](O)(Cn1cncn1)c1ccc(F)cc1F | 0.5 µg/mL (≈ 1.07 µM) | – | – | – | – | 0.125 µg/mL (≈ 0.267 µM) | – | 0.5 µg/mL (≈ 1.07 µM) | 16 µg/mL (≈ 34.2 µM) | – | – | – | 0.5 µg/mL (≈ 1.07 µM) | 0.5 µg/mL (≈ 1.07 µM) | 1250 µg/mL (≈ 2670 µM) | 130 µg/mL (≈ 278 µM)
C[C@@H](N1CCc2nc(-c3cccnc3)sc2C1)[C@](O)(Cn1cncn1)c1ccc(F)cc1F | 0.0312 µg/mL (≈ 0.0667 µM) | – | – | – | – | 0.0625 µg/mL (≈ 0.133 µM) | – | 0.125 µg/mL (≈ 0.267 µM) | 2 µg/mL (≈ 4.27 µM) | – | – | – | 0.125 µg/mL (≈ 0.267 µM) | 0.0312 µg/mL (≈ 0.0667 µM) | 10100 µg/mL (≈ 21500 µM) | 2360 µg/mL (≈ 5040 µM)
C[C@@H](N1CCc2nc(-c3cncnc3)sc2C1)[C@](O)(Cn1cncn1)c1ccc(F)cc1F | 0.0156 µg/mL (≈ 0.0332 µM) | – | > 16 µg/mL | – | – | 0.0625 µg/mL (≈ 0.133 µM) | > 16 µg/mL | 0.0625 µg/mL (≈ 0.133 µM) | 1 µg/mL (≈ 2.13 µM) | ≤ 0.0312 µg/mL | 0.0625 µg/mL (≈ 0.133 µM) | 8 µg/mL (≈ 17 µM) | 0.0625 µg/mL (≈ 0.133 µM) | 0.0156 µg/mL (≈ 0.0332 µM) | 14700 µg/mL (≈ 31300 µM) | 3090 µg/mL (≈ 6590 µM)
C[C@@H](N1CCc2sc(-c3ccc(C(F)(F)F)cc3)cc2C1)[C@](O)(Cn1cncn1)c1ccc(F)cc1F | 8 µg/mL (≈ 15 µM) | – | – | – | – | 8 µg/mL (≈ 15 µM) | – | 16 µg/mL (≈ 29.9 µM) | 32 µg/mL (≈ 59.9 µM) | – | – | – | 16 µg/mL (≈ 29.9 µM) | 4 µg/mL (≈ 7.48 µM) | – | –
C[C@@H](N1CCc2sc(-c3ccc(Cl)cc3)cc2C1)[C@](O)(Cn1cncn1)c1ccc(F)cc1F | 8 µg/mL (≈ 16 µM) | – | – | – | – | 8 µg/mL (≈ 16 µM) | – | 16 µg/mL (≈ 31.9 µM) | 32 µg/mL (≈ 63.9 µM) | – | – | – | 16 µg/mL (≈ 31.9 µM) | 4 µg/mL (≈ 7.98 µM) | – | –
Cc1ccc(-c2cc3c(s2)CCN([C@H](C)[C@](O)(Cn2cncn2)c2ccc(F)cc2F)C3)cc1 | 2 µg/mL (≈ 4.16 µM) | – | – | – | – | 4 µg/mL (≈ 8.32 µM) | – | 4 µg/mL (≈ 8.32 µM) | 8 µg/mL (≈ 16.6 µM) | – | – | – | 4 µg/mL (≈ 8.32 µM) | 1 µg/mL (≈ 2.08 µM) | – | –
C[C@@H](N1CCc2sc(-c3ccc(C#N)cc3)cc2C1)[C@](O)(Cn1cncn1)c1ccc(F)cc1F | 8 µg/mL (≈ 16.3 µM) | – | – | – | – | 4 µg/mL (≈ 8.14 µM) | – | 8 µg/mL (≈ 16.3 µM) | 64 µg/mL (≈ 130 µM) | – | – | – | 8 µg/mL (≈ 16.3 µM) | 2 µg/mL (≈ 4.07 µM) | – | –
Cc1cccc(-c2cc3c(s2)CCN([C@H](C)[C@](O)(Cn2cncn2)c2ccc(F)cc2F)C3)c1 | 2 µg/mL (≈ 4.16 µM) | – | – | – | – | 4 µg/mL (≈ 8.32 µM) | – | 4 µg/mL (≈ 8.32 µM) | 16 µg/mL (≈ 33.3 µM) | – | – | – | 2 µg/mL (≈ 4.16 µM) | 1 µg/mL (≈ 2.08 µM) | – | –
C[C@@H](N1CCc2sc(-c3cccc(F)c3)cc2C1)[C@](O)(Cn1cncn1)c1ccc(F)cc1F | 2 µg/mL (≈ 4.13 µM) | – | – | – | – | 1 µg/mL (≈ 2.06 µM) | – | 1 µg/mL (≈ 2.06 µM) | 8 µg/mL (≈ 16.5 µM) | – | – | – | 4 µg/mL (≈ 8.26 µM) | 1 µg/mL (≈ 2.06 µM) | – | –
C[C@@H](N1CCc2sc(-c3cccc(C#N)c3)cc2C1)[C@](O)(Cn1cncn1)c1ccc(F)cc1F | 4 µg/mL (≈ 8.14 µM) | – | – | – | – | 2 µg/mL (≈ 4.07 µM) | – | 8 µg/mL (≈ 16.3 µM) | 64 µg/mL (≈ 130 µM) | – | – | – | 4 µg/mL (≈ 8.14 µM) | 2 µg/mL (≈ 4.07 µM) | – | –
C[C@@H](N1CCc2sc(-c3cccc(Cl)c3)cc2C1)[C@](O)(Cn1cncn1)c1ccc(F)cc1F | 2 µg/mL (≈ 3.99 µM) | – | – | – | – | 4 µg/mL (≈ 7.98 µM) | – | 8 µg/mL (≈ 16 µM) | > 64 µg/mL | – | – | – | 4 µg/mL (≈ 7.98 µM) | 2 µg/mL (≈ 3.99 µM) | – | –
C[C@@H](N1CCc2sc(-c3cccc(C(F)(F)F)c3)cc2C1)[C@](O)(Cn1cncn1)c1ccc(F)cc1F | 0.5 µg/mL (≈ 0.935 µM) | – | – | – | – | 0.5 µg/mL (≈ 0.935 µM) | – | 1 µg/mL (≈ 1.87 µM) | 32 µg/mL (≈ 59.9 µM) | – | – | – | 2 µg/mL (≈ 3.74 µM) | 1 µg/mL (≈ 1.87 µM) | – | –
C[C@@H](N1CCc2sc(-c3cncnc3)cc2C1)[C@](O)(Cn1cncn1)c1ccc(F)cc1F | 4 µg/mL (≈ 8.54 µM) | – | – | – | – | 4 µg/mL (≈ 8.54 µM) | – | 8 µg/mL (≈ 17.1 µM) | > 32 µg/mL | – | – | – | 4 µg/mL (≈ 8.54 µM) | 2 µg/mL (≈ 4.27 µM) | – | –
C[C@@H](N1CCc2sc(-c3ccc(C#N)nc3)cc2C1)[C@](O)(Cn1cncn1)c1ccc(F)cc1F | 4 µg/mL (≈ 8.12 µM) | – | – | – | – | 1 µg/mL (≈ 2.03 µM) | – | 2 µg/mL (≈ 4.06 µM) | 32 µg/mL (≈ 65 µM) | – | – | – | 2 µg/mL (≈ 4.06 µM) | 1 µg/mL (≈ 2.03 µM) | – | –
